This is an account of results in PubChem BioAssay.

By viability is commonly meant a read-out of living cells in per cent, often relative to untreated cells.

Unmarked numbers belong to inactive results.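 Rule for the calls, unless noted: active = viability at or below 10% of carrier control in both of two separate runs; inconclusive = viability at or below 10% in only one of the two runs; inactive = the rest.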

The first test can be described thus: reduced viability of SK-BR-3 breast cancer cells – cell-based, 24 h, human, pilot screen (AID 572).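 Note: compound exposure lasted between 18 and 24 h rather than exactly 24 h; 100% = carrier-treated control wells.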 The settings on record: SK-BR-3 viability, CellTiter-Glo luminescence, at 10 µM, stronger effect = lower value.
Turning to `Cc1ccc(CNC(=O)C2CCCN(S(=O)(=O)c3cnc[nH]3)C2)cc1` (stereo not drawn), the viability was 94%.
On to `COc1cc2c(cc1OC)C(c1ccc(C)o1)CC(=O)N2` (stereo not drawn), for which the viability is 81.5%.
On to `COc1ccc(S(=O)(=O)Nc2ccc(F)c(Cl)c2)cc1OC`, for which the viability is 97.5%.
With `O=C(OCCN(CCOC(=O)c1ccncc1)S(=O)(=O)c1cccs1)c1ccncc1`, the viability was 102%.
For `N#CCCN(Cc1cccnc1)C(=O)Nc1ccc(Cl)c(Cl)c1`, the viability is 118%.
Regarding `NC(=O)CN1C(=O)C(O)(CC(=O)c2ccccc2O)c2ccccc21` (stereo not drawn), the viability is 92.5%.
Regarding `CCCOc1ccc(C2C(C(=O)OC)=CN(CCOC)C=C2C(=O)OC)cc1`, the viability was 89%.
Consider `C(=N\c1c(-c2ccccc2)nc2n1CCS2)/c1ccccc1`, for which the viability was 102%.
Still for that read-out and setting: next, `COC(=O)c1cn(NC(=O)C2CCCO2)c(=O)c2ccccc12` (stereo not drawn): 109%; `CCN1CCN(C(=O)C2CC(c3ccc(F)cc3)=NO2)CC1` (stereo not drawn): 91.5%.
With `CCOC(=O)C1CCN(Cc2ccc(OC)c(C)c2OC)CC1`, the viability was 88.5%.
Still for that read-out and setting: the result for `Cn1c(NC(=O)c2ccccc2NC(=O)C(C)(C)C)nc2ccccc21` reads 95%; that for `Cc1cccc(CN2CCC(CNC(=O)C3CCCN(S(=O)(=O)c4cnc[nH]4)C3)CC2)c1` (stereo not drawn), 98%.
In the case of `CC1CC(NC(=O)c2cnc3n(c2=O)CCS3)CC(C)(C)C1` (stereo not drawn), the viability was 83.5%.
With `CC1CCCN(S(=O)(=O)c2coc(C(N)=O)c2)C1` (stereo not drawn), the viability is 87.5%.
Regarding `O=C(NCc1ccc2c(c1)OCO2)C1CCCN(S(=O)(=O)c2cccc3cccnc23)C1` (stereo not drawn), the viability was 95.5%.
Still for that read-out and setting: next, `CC(C)(O)C#Cc1ccc(C(=O)N2CCN(C(=O)c3ccco3)CC2)cc1`: 102%; `COC(=O)C1=C(C)Nc2nnnn2C1c1ccc(Cl)cc1Cl` (stereo not drawn): 110%.
The same measure, in the same setting: the result for `CC(NC(=O)C1CC1)C(c1cccs1)N1CCN(c2ccccc2)CC1` (stereo not drawn) reads 95.5%.
With `O=C(Nc1c(C(=O)NCc2ccco2)cnn1-c1ccccc1)c1ccc(F)cc1`, the viability is 95.5%.
The same measure, in the same setting: the result for `COc1ccc(-n2c(Cc3cccn3C)nnc2SCC(=O)Nc2cccc(Cl)c2)cc1` reads 103%; that for `CCOC(=O)N1CCN(C(=O)c2ccc3nc4ccsc4c(=O)n3c2)CC1`, 97.5%; that for `CCC(C)C(=O)Nc1nc2c(s1)C(=O)CC(C)(C)C2` (stereo not drawn), 120%.
On the same count and under the same terms, next, `COc1cc2c(cc1OC)CN(C(=O)CSc1nc3[nH]ncc3c(=O)n1-c1ccccc1)CC2`: 105%; `CC(NC(=O)c1cc2c(=O)n(C)c3ccccc3c2n1C)c1ccc2c(c1)OCCO2` (stereo not drawn): 94.5%; `O=C(C1CCCN1S(=O)(=O)c1cccc2cccnc12)N1CCn2c1nc1ccccc12` (stereo not drawn): 100%.
Regarding `CCn1c(SCC(=O)Nc2cc(C)ccc2C)nc2c(c1=O)SC(C)C2` (stereo not drawn), the viability is 90.5%.
The same measure, in the same setting: the result for `CCOC(=O)c1sc2nc(NC(=O)COc3ccccc3)sc2c1C` reads 78.5%; that for `Cc1ccc(-n2ncc3c(N4CCCC(C)C4)ncnc32)c(C)c1` (stereo not drawn), 104%.
The same measure, in the same setting: the result for `O=C(O)C1C2C=CC3(CN(C4CCCC4)C(=O)C13)O2` (stereo not drawn) reads 101%; that for `CCCCSc1nc2c(cnn2-c2ccc(F)cc2)c(=O)[nH]1`, 93.5%; that for `CCCCCn1c(=O)[nH]c2cc(C(=O)NCCN3CCOCC3)ccc2c1=O`, 99.5%.
On the same count and under the same terms, next, `Cc1ccc(-c2cc3nc4c(c(=O)n3[nH]2)CCCC4)cc1`: 105%; `CCCOC(=O)c1[nH]c2c(c1C)C(=O)CC(c1cc(OC)c(OC)c(OC)c1)C2` (stereo not drawn): 89%; `COc1cccc(-c2nc3n(n2)C(c2ccccc2Cl)C(C(N)=O)=C(C)N3)c1` (stereo not drawn): 91%.
`Cc1c(NC(=O)c2ccc(Br)o2)c(=O)n(-c2ccccc2)n1C`: the viability is 91%.
On to `COc1ccc(-c2nc(CS(=O)CC(=O)NCc3ccccn3)c(C)o2)cc1` (stereo not drawn), for which the viability is 103%.
Same read-out and setting: the result for `CCOc1cc(C2NC(=O)NC(O)(C(F)(F)F)C2C(=O)c2ccccc2)ccc1OC` (stereo not drawn) reads 108%; that for `CN(CCCNC(=O)c1cn(C)c2ccc(S(=O)(=O)N(C)C)cc2c1=O)c1ccccc1`, 85.5%.

The next test is described as follows: HUVEC growth inhibition – cell-based, human, primary screen (AID 575;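 active = viability at or below 30% in both replicate assays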;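 note: 100% = median of untreated cell wells with 0.1% DMSO on each plate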). Particulars: HUVEC proliferation, CellTiter-Glo luminescence, 72 h; at 10 µM; stronger effect = lower value. The gist of the method:
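material = primary HUVEC, no more than 12 passages | input = 1250 cells per well | controls = vehicle and MePR control wells | measured by = CTG luminescence | times = 72 h compound incubation | format = collagen-coated 384-well format | read-out = % viability vs DMSO wells | doses = single 10 µM dose, 0.1% DMSO, from 5x medium stock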
Regarding `Cc1ccc(CNC(=O)C2CCCN(S(=O)(=O)c3cnc[nH]3)C2)cc1` (stereo not drawn), the viability is 94.5%.
With `COc1cc2c(cc1OC)C(c1ccc(C)o1)CC(=O)N2` (stereo not drawn), the viability was 86.2%.
In the case of `COc1ccc(S(=O)(=O)Nc2ccc(F)c(Cl)c2)cc1OC`, the viability is 106%.
The same measure, in the same setting: the result for `O=C(OCCN(CCOC(=O)c1ccncc1)S(=O)(=O)c1cccs1)c1ccncc1` reads 99.2%.
With `N#CCCN(Cc1cccnc1)C(=O)Nc1ccc(Cl)c(Cl)c1`, the viability is 94.6%.
With `NC(=O)CN1C(=O)C(O)(CC(=O)c2ccccc2O)c2ccccc21` (stereo not drawn), the viability was 92.1%.
The same measure, in the same setting: next, `CCCOc1ccc(C2C(C(=O)OC)=CN(CCOC)C=C2C(=O)OC)cc1`: 96.4%; `C(=N\c1c(-c2ccccc2)nc2n1CCS2)/c1ccccc1`: 85.9%.
For `COC(=O)c1cn(NC(=O)C2CCCO2)c(=O)c2ccccc12` (stereo not drawn), the viability is 93.7%.
With `CCN1CCN(C(=O)C2CC(c3ccc(F)cc3)=NO2)CC1` (stereo not drawn), the viability is 103%.
On to `CCOC(=O)C1CCN(Cc2ccc(OC)c(C)c2OC)CC1`, for which the viability is 108%.
On the same count and under the same terms, the result for `Cn1c(NC(=O)c2ccccc2NC(=O)C(C)(C)C)nc2ccccc21` reads 62.8%.
The same measure, in the same setting: next, `Cc1cccc(CN2CCC(CNC(=O)C3CCCN(S(=O)(=O)c4cnc[nH]4)C3)CC2)c1` (stereo not drawn): 98.8%; `CC1CC(NC(=O)c2cnc3n(c2=O)CCS3)CC(C)(C)C1` (stereo not drawn): 85.8%.
The same measure, in the same setting: next, `CC1CCCN(S(=O)(=O)c2coc(C(N)=O)c2)C1` (stereo not drawn): 82.6%; `O=C(NCc1ccc2c(c1)OCO2)C1CCCN(S(=O)(=O)c2cccc3cccnc23)C1` (stereo not drawn): 70%; `CC(C)(O)C#Cc1ccc(C(=O)N2CCN(C(=O)c3ccco3)CC2)cc1`: 108%.
On to `COC(=O)C1=C(C)Nc2nnnn2C1c1ccc(Cl)cc1Cl` (stereo not drawn), for which the viability is 114%.
The same measure, in the same setting: next, `CC(NC(=O)C1CC1)C(c1cccs1)N1CCN(c2ccccc2)CC1` (stereo not drawn): 105%.
The same measure, in the same setting: the result for `O=C(Nc1c(C(=O)NCc2ccco2)cnn1-c1ccccc1)c1ccc(F)cc1` reads 91.9%.
Regarding `COc1ccc(-n2c(Cc3cccn3C)nnc2SCC(=O)Nc2cccc(Cl)c2)cc1`, the viability was 63.3%.
On to `CCOC(=O)N1CCN(C(=O)c2ccc3nc4ccsc4c(=O)n3c2)CC1`, for which the viability was 87.2%.
For the compound `CCC(C)C(=O)Nc1nc2c(s1)C(=O)CC(C)(C)C2` (stereo not drawn), the viability was 97.1%.
As to `COc1cc2c(cc1OC)CN(C(=O)CSc1nc3[nH]ncc3c(=O)n1-c1ccccc1)CC2`, the viability was 79.7%.
On the same count and under the same terms, next, `CC(NC(=O)c1cc2c(=O)n(C)c3ccccc3c2n1C)c1ccc2c(c1)OCCO2` (stereo not drawn): 77%; `O=C(C1CCCN1S(=O)(=O)c1cccc2cccnc12)N1CCn2c1nc1ccccc12` (stereo not drawn): 64.9%; `CCn1c(SCC(=O)Nc2cc(C)ccc2C)nc2c(c1=O)SC(C)C2` (stereo not drawn): 74%.
On the same count and under the same terms, the result for `CCOC(=O)c1sc2nc(NC(=O)COc3ccccc3)sc2c1C` reads 74.1%; that for `Cc1ccc(-n2ncc3c(N4CCCC(C)C4)ncnc32)c(C)c1` (stereo not drawn), 60.2%; that for `O=C(O)C1C2C=CC3(CN(C4CCCC4)C(=O)C13)O2` (stereo not drawn), 100%.
On to `CCCCSc1nc2c(cnn2-c2ccc(F)cc2)c(=O)[nH]1`, for which the viability was 96.2%.
Still for that read-out and setting: the result for `CCCCCn1c(=O)[nH]c2cc(C(=O)NCCN3CCOCC3)ccc2c1=O` reads 114%; that for `Cc1ccc(-c2cc3nc4c(c(=O)n3[nH]2)CCCC4)cc1`, 88.7%; that for `CCCOC(=O)c1[nH]c2c(c1C)C(=O)CC(c1cc(OC)c(OC)c(OC)c1)C2` (stereo not drawn), 88.7%.
For `COc1cccc(-c2nc3n(n2)C(c2ccccc2Cl)C(C(N)=O)=C(C)N3)c1` (stereo not drawn), the viability is 74.3%.
Still for that read-out and setting: the result for `Cc1c(NC(=O)c2ccc(Br)o2)c(=O)n(-c2ccccc2)n1C` reads 89.2%; that for `COc1ccc(-c2nc(CS(=O)CC(=O)NCc3ccccn3)c(C)o2)cc1` (stereo not drawn), 92.9%.
On the same count and under the same terms, the result for `CCOc1cc(C2NC(=O)NC(O)(C(F)(F)F)C2C(=O)c2ccccc2)ccc1OC` (stereo not drawn) reads 104%.
The same measure, in the same setting: the result for `CN(CCCNC(=O)c1cn(C)c2ccc(S(=O)(=O)N(C)C)cc2c1=O)c1ccccc1` reads 98.3%.
